According to ChEMBL document CHEMBL4145471, “New 1,5 and 2,5-disubstituted tetrazoles-dependent activity towards surface barrier of Candida albicans” (Eur J Med Chem, 2018):

Experiments:
Candida albicans [1] = assay: Antifungal activity against Candida albicans ATCC 90028 at 2 ug/ml after 18 hrs relative to control; type: functional
How it was run: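 Planktonic broth microdilution per M27-A3 in MOPS-buffered RPMI 1640 (pH 7.0), final inoculum 1.8×10^3 cells/mL, compounds 0.0313–16 µg/mL from 1600 µg/mL stocks in ethanol or DMSO. Incubated at 35°C without agitation; OD405 read at 18 and 48 h. % inhibition was derived from test, sterility (no inoculum) and solvent growth-control wells. Amphotericin B at 0.5 µg/mL served as the 100% control.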

Candida albicans [2] = assay: Antifungal activity against Candida albicans ATCC 90028 at 0.0313 ug/ml after 48 hrs relative to control; type: functional
Caco-2 [3] = assay: Cytotoxicity against human Caco2 cells assessed as reduction in cell viability at 16 ug/ml after 18 hrs by XTT assay ralative to control; type: cell-based; conditions: caco-2, 18 h
How it was run: (§1)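 Caco-2 cells were exposed to compound at 256, 16 or 0.0313 µg/mL for 18 h, then given XTT reagent for 4–6 h. Absorbance was read at 475 nm with a 660 nm reference, and viability and toxicity were expressed as %. CC50 was taken as the concentration giving 50% viability loss. Means ± SD of three independent experiments, samples in duplicate.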

Caco-2 [4] = assay: Cytotoxicity against human Caco2 cells assessed as reduction in cell viability at 0.0313 ug/ml after 18 hrs by XTT assay ralative to control; type: cell-based; conditions: caco-2, 18 h; how it was run: as §1
Candida albicans [5] = assay: Synergistic antifungal activity against Candida albicans ATCC 90028 at 80 ug/ml after 48 hrs in presence of 40 ug/ml fluconazol by checkerboard assay relative to control; type: functional
How it was run: (§2)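 Checkerboard in C. albicans ATCC 90028, inoculum prepared per CLSI M27-A3 in RPMI. Fluconazole serially diluted 80-1.25 µg/mL across the plate against the partner compound at 80-1.25 µg/mL final. Incubated 48 h at 35°C. Metabolic activity read by XTT reduction at 475 nm (660 nm reference), given as % of the untreated growth control.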

Candida albicans [6] = assay: Synergistic antifungal activity against Candida albicans ATCC 90028 at 80 ug/ml after 48 hrs in presence of 1.25 ug/ml fluconazol by checkerboard assay relative to control; type: functional; how it was run: as §2
Candida albicans [7] = assay: Synergistic antifungal activity against Candida albicans ATCC 90028 at 40 ug/ml after 48 hrs in presence of 20 ug/ml fluconazol by checkerboard assay relative to control; type: functional; how it was run: as §2
Candida albicans [8] = assay: Synergistic antifungal activity against Candida albicans ATCC 90028 at 5 ug/ml after 48 hrs in presence of 1.25 ug/ml fluconazol by checkerboard assay relative to control; type: functional; how it was run: as §2
Candida albicans [9] = assay: Synergistic antifungal activity against Candida albicans ATCC 90028 at 2.5 ug/ml after 48 hrs in presence of 20 ug/ml fluconazol by checkerboard assay relative to control; type: functional
How it was run: (§3)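 Checkerboard microdilution (M27-A3) on C. albicans ATCC 90028 in RPMI 1640: fluconazole (80-1.25 µg/mL) crossed with tetrazole (80-1.25 µg/mL final), incubated at 35°C for 48 h. Growth by OD405 at 18 and 48 h, endpoint taken as 100% inhibition. FIC index = sum of the two agents' FICs; <1 synergism, >1 antagonism.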

Candida albicans [10] = assay: Synergistic antifungal activity against Candida albicans ATCC 90028 at 2.5 ug/ml after 48 hrs in presence of 2.5 ug/ml fluconazol by checkerboard assay relative to control; type: functional; conditions: ATCC 90028, 48 h, read-out: GI; how it was run: as §3
Candida albicans [11] = assay: Synergistic antifungal activity against Candida albicans ATCC 90028 at 2.5 ug/ml after 48 hrs in presence of 1.25 ug/ml fluconazol by checkerboard assay relative to control; type: functional; how it was run: as §3
Candida albicans [12] = assay: Antifungal activity against Candida albicans ATCC 90028 assessed as inhibition of metabolic activity at 10 ug/ml after 48 hrs in presence of 20 ug/ml fluconazol by XTT assay relative to control; type: functional; conditions: values are per cent of control
How it was run: (§4)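 Checkerboard against strain ATCC 90028, inoculum per M27-A3: fluconazole 80-1.25 µg/mL on one axis, tetrazole 80-1.25 µg/mL on the other. Plates at 35°C for 48 h, then XTT metabolic reduction read at 475 nm (660 nm reference). Activity is the drop in mean absorbance against untreated growth control. FICs and their summed FIC index are taken at 50% reduction in metabolic activity.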

Candida albicans [13] = assay: Antifungal activity against Candida albicans ATCC 90028 assessed as inhibition of metabolic activity at 10 ug/ml after 48 hrs in presence of 10 ug/ml fluconazol by XTT assay relative to control; type: functional; conditions: ATCC 90028, 48 h, values are per cent of control; how it was run: as §4
Candida albicans [14] = assay: Antifungal activity against Candida albicans ATCC 90028 assessed as inhibition of metabolic activity at 10 ug/ml after 48 hrs in presence of 1.25 ug/ml fluconazol by XTT assay relative to control; type: functional; conditions: values are per cent of control; how it was run: as §4
Candida albicans [15] = assay: Antifungal activity against Candida albicans ATCC 90028 assessed as inhibition of metabolic activity at 5 ug/ml after 48 hrs in presence of 2.5 ug/ml fluconazol by XTT assay relative to control; type: functional; conditions: values are per cent of control
How it was run: (§5)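 C. albicans ATCC 90028 in checkerboard: fluconazole serial dilutions (80-1.25 µg/mL) crossed with tetrazole (80-1.25 µg/mL final), M27-A3 inoculum in RPMI 1640, 35°C for 48 h. Metabolic activity measured by XTT reduction, read at 475 nm (660 nm reference). Activity expressed relative to untreated growth control absorbance.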

Candida albicans [16] = assay: Antifungal activity against Candida albicans ATCC 90028 assessed as inhibition of metabolic activity at 2.5 ug/ml after 48 hrs in presence of 20 ug/ml fluconazol by XTT assay relative to control; type: functional; conditions: values are per cent of control; how it was run: as §5
Candida albicans [17] = assay: Antifungal activity against Candida albicans ATCC 90028 assessed as inhibition of metabolic activity at 1.25 ug/ml after 48 hrs in presence of 10 ug/ml fluconazol by XTT assay relative to control; type: functional; conditions: values are per cent of control; how it was run: as §4
Candida albicans [18] = assay: Antifungal activity against Candida albicans ATCC 90028 after 48 hrs by M27-A3 microdilution method; type: functional; conditions: ATCC 90028, 48 h
Candida albicans [19] = assay: Antifungal activity against Candida albicans ATCC 90028 assessed as metabolic activity at 40 ug/ml after 48 hrs in presence of 5 ug/ml fluconazol by XTT assay relative to control
Candida albicans [20] = assay: Antifungal activity against Candida albicans ATCC 90028 assessed as metabolic activity at 80 ug/ml after 48 hrs in presence of 40 ug/ml fluconazol by XTT assay relative to control
Candida albicans [21] = assay: Antifungal activity against Candida albicans ATCC 90028 assessed as metabolic activity at 80 ug/ml after 48 hrs in presence of 20 ug/ml fluconazol by XTT assay relative to control
Candida albicans [22] = assay: Antifungal activity against Candida albicans ATCC 90028 assessed as metabolic activity at 20 ug/ml after 48 hrs in presence of 10 ug/ml fluconazol by XTT assay relative to control

| SMILES | Activity (Candida albicans [1]) [%] | Activity (Candida albicans [2]) [%] | Activity (Caco-2 [3]) [%] | Activity (Caco-2 [4]) [%] | growth inhibition (GI) (Candida albicans [5]) [%] | growth inhibition (GI) (Candida albicans [6]) [%] | growth inhibition (GI) (Candida albicans [7]) [%] | growth inhibition (GI) (Candida albicans [8]) [%] | growth inhibition (GI) (Candida albicans [9]) [%] | inhibition of growth at 2.5 µg/mL (Candida albicans [10]) [%] | growth inhibition (GI) (Candida albicans [11]) [%] | residual activity (Candida albicans [12]) [%] | residual activity at 10 µg/mL (Candida albicans [13]) [%] | residual activity (Candida albicans [14]) [%] | residual activity (Candida albicans [15]) [%] | residual activity (Candida albicans [16]) [%] | residual activity (Candida albicans [17]) [%] | MIC (Candida albicans [18]) [µg/mL] | Metabolic activity (Candida albicans [19]) [%] | Metabolic activity (Candida albicans [20]) [%] | further results |
| --- | --- | --- | --- | --- | --- | --- | --- | --- | --- | --- | --- | --- | --- | --- | --- | --- | --- | --- | --- | --- | --- |
| ClCCCn1nnnc1-c1ccccc1Cl | 97.4 | 99.38 | 25.49 | 0 | 99.79 | 100 | 99.53 | 99.79 | 99.53 | 99.4 | 100 | 87.4 | 75.4 | 73.65 | 68.03 | 68.53 | 62.08 | > 16 | 100 | 89.73 | Metabolic activity (Candida albicans [21]): 70.42%; Metabolic activity (Candida albicans [22]): 68.01% |
| CCOC(=O)CCn1nnc(-c2ccccc2)n1 | 99.35 | 99.12 | 50.46 | 0 | 99.34 | 99.97 | 99.54 | 99.71 | 99.52 | 99.8 | 99.79 | 70.81 | 76.2 | 90.58 | 80.73 | 67.39 | 74.44 | > 16 | 100 | 97.37 | Metabolic activity (Candida albicans [21]): 73.11%; Metabolic activity (Candida albicans [22]): 59.93% |
| Cc1ccc(-c2nnn(CCCN3CCOCC3)n2)cc1 | 95.72 | 99.56 | 27.73 | 18.76 | 99.21 | 98.77 | 99.55 | 98.77 | 98.82 | 98.5 | 98.95 | 93.01 | 99 | 100 | 100 | 86.25 | 100 | > 16 | 100 | 100 | Metabolic activity (Candida albicans [21]): 50.83%; Metabolic activity (Candida albicans [22]): 46.94% |
